Assay results taken from ChEMBL document CHEMBL1133473, “Synthesis and antiviral activity of 4-benzyl pyridinone derivatives as potent and selective non-nucleoside human immunodeficiency virus type 1 reverse transcriptase inhibitors” (J Med Chem, 2000).
Where “and” joins values, the source holds several entries; their conditions need not be identical. Equal values may be shown once.

Columns and labels:
CEM-SS [1] = test: Tested for cytotoxic concentration on HIV-I Lai wild type in CEM-SS cell line; assay type: functional; conditions: Homo sapiens
Method in brief: (§1)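 CEM-SS cells, uninfected, cultured 5 days with compound. Compounds were taken from a DMSO solution at 10^-2 M (10^-3 M or lower if insoluble), diluted 1:100 in medium, then serially diluted in medium.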

CEM-SS [2] = test: Tested for inhibitory concentration on HIV-I Lai wild type in CEM-SS cell line; assay type: functional, cell-based; conditions: Homo sapiens
Method in brief: (§2)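 CEM-SS lymphocytic cells infected with 100 TCID50 of HIV-1 LAI, or of the nevirapine-resistant N119 strain carrying an RT codon 181 mutation. Virus adsorbed 30 min, unbound virus removed by two washes, then cells cultured 5 days with serial compound dilutions. Read-out: RT activity of particles released into the supernatant. IC50 from a computer median effect plot of dose-effect data.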

[3] = tested on: Human immunodeficiency virus 1; test: Tested for inhibitory concentration on HIV-I nevirapine resistant strain.; assay type: functional, organism-based; method in brief: as §2
[4] = tested on: Human immunodeficiency virus 1; test: Inhibitory concentration against HIV-1 Bal/Mono; assay type: functional, organism-based
Method in brief: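 Macrophage-tropic HIV-1 Bal in monocyte-derived macrophages kept serum-free in AIM V medium with 100 U/mL GM-CSF. Virus output measured as supernatant particle-associated RT activity.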

[5] = tested on: Human immunodeficiency virus 1; test: Tested for cytotoxic concentration on HIV-I nevirapine resistant strain.; assay type: functional; method in brief: as §1
[6] = Cytotoxicity against PBMC cells infected with HIV-2 D 194; assay type: functional; conditions: Human immunodeficiency virus 2, PBMC
[7] = Cytotoxicity against Macrophages infected with HIV-1 Bal/Mono; assay type: functional; conditions: Human immunodeficiency virus 1
[8] = tested on: Human immunodeficiency virus 1; test: Selectivity index is the ratio of CC50 to IC50; assay type: functional
[9] = Inhibitory concentration against HIV-2 D 194; assay type: functional
Method in brief: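 Cell-based antiviral assay against this HIV-2 isolate. Compounds were dissolved in DMSO as 10^-2 M stocks, or 10^-3 M or lower when insoluble, diluted 1% in culture medium, then serially diluted in medium. Virus production was read as reverse transcriptase activity of particles released into the culture supernatant. IC50 was taken from a median-effect plot of the dose-effect data.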

MT4 [10] = test: Cytotoxicity against MT-4 cells infected with HIV-1 AZTres; assay type: functional; conditions: Homo sapiens
[11] = tested on: Human immunodeficiency virus 1; test: Inhibitory concentration against HIV-1 AZTres.; assay type: functional, organism-based
Method in brief: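 AZT-resistant HIV-1 isolate A018 G910-6 tested in cell culture; virus production measured as RT activity of particles released into the culture supernatant.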

[12] = Cytotoxicity against PBMC cells infected with HIV-1 IIIB strain; assay type: functional; conditions: Human immunodeficiency virus 1, PBMC
MT4 [13] = test: Cytotoxicity against MT-4 cells infected with HIV-1 IIIB strain; assay type: functional; conditions: Homo sapiens
[14] = molecular target: Human immunodeficiency virus type 1 reverse transcriptase (Human immunodeficiency virus 1, UniProt Q72547); test: Tested for inhibitory concentration on HIV-1 Reverse transcriptase in the presence of poly(c)-oligo-(dG)
Method in brief: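 Recombinant HIV-1 RT purified from yeast, 20-50 nM. Reaction at 37 °C for 10 min in 50 mM Tris-HCl pH 8.0, 5 mM MgCl2, 4 mM DTT, 80 mM KCl, BSA, 0.48 A260 units/mL poly(C)-oligo(dG) (5:1), 2 µM dGTP plus [3H]dGTP. Stopped with cold 10% TCA plus 0.1 M pyrophosphate; precipitates filtered, scintillation counted. Compounds dissolved in DMSO.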

[15] = tested on: Human immunodeficiency virus 1; test: Inhibitory concentration against HIV-1 IIIB strain; assay type: functional, organism-based
Method in brief: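 MT4 cells infected with HIV-1 IIIB; antiviral effect read as protection from virus-induced cytopathogenicity by MTT. Compounds taken from DMSO stock, diluted in culture medium.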

[16] = (§3) Selectivity index is the ratio of CC50 to IC50 against HIV-1 nevirapine resistant strain; assay type: functional
[17] = tested on: Human immunodeficiency virus 1; test: as §3; assay type: functional

For CCc1c(C)nc(OC)c(NC(=O)C(C)(C)C)c1C(C)(O)c1cc(C)cc(C)c1 (stereo not drawn), the CC50 (CEM-SS [1]) was > 10000 nM and the IC50 (CEM-SS [2]) was > 10000 nM.
For CCc1c(C)[nH]c(=O)c(NC(C)=O)c1Cc1cc(C)cc(C)c1, the IC50 [3] was > 10000 nM, the IC50 [4] was 200 nM and the CC50 [5] was > 10000 nM. The CC50 [6] was > 10000 nM, the CC50 [7] was > 10000 nM and the SI [8] was >100. The IC50 [9] was > 10000 nM, the CC50 (MT4 [10]) was > 10000 nM and the IC50 [11] was 440 nM. The CC50 [12] was > 10000 nM, the CC50 (CEM-SS [1]) was > 10000 nM and the IC50 (CEM-SS [2]) was 100 nM. The CC50 (MT4 [13]) was > 10000 nM.
With Cc1cc(C)cc(Sc2c(C)cnc(O)c2NC=O)c1 the SI [8] was >15 and the IC50 (CEM-SS [2]) was 6600 nM.
Compound CCOCn1c(Cc2cc(C)cc(C)c2)c(C(C)C)c(=O)[nH]c1=O has an SI [8] of 72000, a CC50 (CEM-SS [1]) of 43000 nM and an IC50 (CEM-SS [2]) of 0.6 nM.
For CCc1c(C)nc(O)c(N)c1Cc1cc(C)cc(C)c1, the IC50 [3] was 1000 nM, the IC50 [4] was 130 nM and the CC50 [5] was > 10000 nM. For the same compound, the CC50 [6] was > 10000 nM, the CC50 [7] was > 10000 nM and the SI [8] was >588. The IC50 [9] was > 10000 nM, the CC50 (MT4 [10]) was > 10000 nM and the IC50 [14] was 100 nM. For the same compound, the IC50 [11] was 4350 nM, the CC50 [12] was > 10000 nM and the IC50 [15] was 310 nM. For the same compound, the IC50 ([15]; Human immunodeficiency virus 1) was 500 nM, the CC50 (CEM-SS [1]) was > 10000 nM and the IC50 (CEM-SS [2]) was 17 nM. For the same compound, the SI [16] was > 10 and the CC50 (MT4 [13]) was > 10000 nM.
For CCOC(=O)Nc1c(O)nc(C)c(CC)c1Cc1cc(C)cc(C)c1, the SI [8] was >21, the CC50 (CEM-SS [1]) was > 10000 nM and the IC50 (CEM-SS [2]) was 460 nM.
For CCc1c(C)nc(O)c(NC(=O)CN)c1Cc1cc(C)cc(C)c1, the SI [8] was >5555, the CC50 (CEM-SS [1]) was > 100000 nM and the IC50 (CEM-SS [2]) was 18 nM.
For CCC(=O)Nc1c(Cc2cc(C)cc(C)c2)c(CC)c(C)[nH]c1=O, the SI [8] was >2, the CC50 (CEM-SS [1]) was > 10000 nM and the IC50 (CEM-SS [2]) was 4600 nM.
For CCc1cc(NC(=O)C(C)(C)C)c(OC)nc1C, the CC50 (CEM-SS [1]) was > 100000 nM and the IC50 (CEM-SS [2]) was > 100000 nM.
With CCc1c(C)nc(OC)c2c1C(c1cc(C)cc(C)c1)OC(C(C)(C)C)=N2 (stereo not drawn) the CC50 (CEM-SS [1]) was > 10000 nM and the IC50 (CEM-SS [2]) was > 10000 nM.
For CCc1c(C)nc(OC)c(NC(=O)C(C)(C)C)c1Cc1cc(C)cc(C)c1, the CC50 (CEM-SS [1]) was > 100000 nM and the IC50 (CEM-SS [2]) was > 100000 nM.
For Cc1c(Sc2ccccc2)n(COCc2ccccc2)c(=O)[nH]c1=O, the IC50 [14] was 300 nM.
Compound CCOCn1c(Cc2cc(C)cc(C)c2)c(CC)c(=O)[nH]c1=O has an SI [8] of 130000, a CC50 (CEM-SS [1]) of 207000 nM and an IC50 (CEM-SS [2]) of 1.6 nM.
With CCc1c(C)nc(O)c(N)c1C(O)c1cc(C)cc(C)c1 (stereo not drawn) the IC50 [3] was 4500 nM, the IC50 [4] was 180 nM and the CC50 [5] was > 10000 nM. For the same compound, the CC50 [6] was > 10000 nM, the CC50 [7] was > 10000 nM and the SI [8] was >10. The IC50 [9] was > 10000 nM, the CC50 (MT4 [10]) was > 10000 nM and the IC50 [11] was 420 nM. The CC50 [12] was > 10000 nM, the IC50 [15] was 3400 nM and 690 nM and the CC50 (CEM-SS [1]) was > 10000 nM. The IC50 (CEM-SS [2]) was 1000 nM, the SI [17] was >2 and the CC50 (MT4 [13]) was 10000 nM.
In the case of CCc1cc(NCc2cc(C)c(C)cc2OC)c(O)nc1C, the IC50 (CEM-SS [2]) is reported as 8 nM.
With CCc1c(C)nc(OC)c(NC(=O)C(C)(C)C)c1C(OC(C)=O)c1cc(C)cc(C)c1 (stereo not drawn) the SI [8] was >1, the CC50 (CEM-SS [1]) was > 10000 nM and the IC50 (CEM-SS [2]) was 10000 nM.
With CCc1c(C)[nH]c(=O)c(N(C)C)c1Cc1cc(C)cc(C)c1 the IC50 [3] was 40 nM, the IC50 [4] was 0.004 nM and the CC50 [5] was > 1000 nM. The CC50 [6] was > 1000 nM, the CC50 [7] was > 1000 nM and the SI [8] was >5000. For the same compound, the IC50 [9] was > 1000 nM, the CC50 (MT4 [10]) was > 1000 nM and the IC50 [14] was 20 nM. The IC50 [11] was 0.2 nM, the CC50 [12] was > 1000 nM and the IC50 [15] was 2.4 nM and 0.58 nM. For the same compound, the CC50 (CEM-SS [1]) was > 1000 nM, the IC50 (CEM-SS [2]) was 0.2 nM and the SI [17] was >25. The CC50 (MT4 [13]) was > 1000 nM.
For CCc1c(C)nc(OC)c(NC(=O)C(C)(C)C)c1Cc1ccccc1, the CC50 (CEM-SS [1]) was > 1000 nM and the IC50 (CEM-SS [2]) was > 1000 nM.
